# Experimental data published in the EternaBench riboswitch data.
# Legend:
# MS2 coat protein [1] = experiment: apparent Kd, MS2 coat protein; higher = weaker binding; RNA-MaP array
# Procedure, shortened: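 With or without input ligand, designed RNAs transcribed on an Illumina sequencing chip from sequenced DNA templates were incubated at room temperature with fluorescently labeled MS2 coat protein at 1.5 nM to 3 μM. The buffer was Tris-HCl pH 7.5 with KCl, MgCl2, BSA, DTT, tRNA and Tween20, and incubation ran 0.8–1.5 h at the lowest and 10–20 min at the highest concentrations. Apparent Kd is reported as the median of fits to binding curves from individual clusters. Designs measured on fewer than 10 clusters are not included.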
# MS2 coat protein [2] = experiment: apparent Kd, MS2 coat protein; higher = weaker binding; RNA-MaP array; FMN 200 µM where present
# Procedure, shortened: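 Stalled E. coli RNA polymerase transcribed the designs on Illumina sequencing-chip clusters. SNAP-549-labelled MS2 coat protein was titrated from 0.7 or 1.5 nM, doubling to 3 µM, without and then with constant ligand, in 100 mM Tris-HCl pH 7.5, 80 mM KCl, 4 mM MgCl2, BSA, DTT, yeast tRNA and Tween-20. Per-cluster binding curves were fitted to green signal normalised to red-channel RNA signal and control-cluster median Fmax. The apparent Kd is the median of the filtered fits.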
# [3] = designed as: OFF switch for flavin mononucleotide, no ligand
# [4] = ligand present: flavin mononucleotide, designed as: OFF switch for flavin mononucleotide
# [5] = designed as: ON switch for flavin mononucleotide, no ligand
# [6] = ligand present: flavin mononucleotide, designed as: ON switch for flavin mononucleotide
sequence,measurement,setting,value
AAACUGAUCUUCAGGAGUCACUAUAUCUCCCGAGGACCGGUACGGCCGCCACUCGAACGUUUACAUGAGGAUCACCCAUGUGACU,apparent Kd,"MS2 coat protein [1]; designed as: OFF switch for tryptophan, no ligand",14.8 nM
same,apparent Kd,"MS2 coat protein [1]; ligand present: tryptophan, designed as: OFF switch for tryptophan",19.6 nM
AAAGACGACCAGAAGGAGCCGCCACAUGAGGAUCACCCAUGUAUGCAAAGAUAACUGGGUUAACGCUAGGAUAUGGUGGAGAAA,apparent Kd,MS2 coat protein [1]; [3],63.5 nM
same,apparent Kd,MS2 coat protein [1]; [4],44.1 nM
AAAUGAGCGCAUCCCUAACAUGAGGAUCACCCAUGUGCUACAGAGGAUAUCGUCACCAUAUCUCACGAGAAGGCUGGUAUAUUG,apparent Kd,MS2 coat protein [1]; [3],9.25 nM
same,apparent Kd,MS2 coat protein [1]; [4],11.4 nM
AACACACCAAAUGAUACCAGCUACAACAUGAUACAAAACCACAUGAGGAUCACCCAUGUAAGCCCUUGGCAGCAUACUACUGUAA,apparent Kd,"MS2 coat protein [1]; designed as: OFF switch for theophylline, no ligand",18.1 nM
same,apparent Kd,"MS2 coat protein [1]; ligand present: theophylline, designed as: OFF switch for theophylline",42.5 nM
AACGUACAUGAGGAUCACCCAUGUGAGGAUAUGCCUAAAGAGUUCUAAGCAUCCAAGGGCAGAAGGCACAUGAA,apparent Kd,MS2 coat protein [1]; [3],99.1 nM
same,apparent Kd,MS2 coat protein [1]; [4],140 nM
AACUGUAAUACAAGAACAUGAGGAUCACCCAUGUGUCGCGCAGAGGAUAUACUGGUUCGCUGUCCGUAGAAGGCUGAGCACAUG,apparent Kd,MS2 coat protein [1]; [5],33.9 nM
same,apparent Kd,MS2 coat protein [1]; [6],23.9 nM
AAGAACAUGAGGAUCACCCAUGUGAUCGUUCGAGGACCGGUACGGCCGCCACUCGGACCUGUGUCCAGGCACGGGCCGACGCGAC,apparent Kd,"MS2 coat protein [1]; designed as: ON switch for tryptophan, no ligand",77.8 nM
same,apparent Kd,"MS2 coat protein [1]; ligand present: tryptophan, designed as: ON switch for tryptophan",38.2 nM
AAUACACAUGAGGAUCACCCAUGUAAGGAUAUCAAGCAUCAAACAUUAGAGUGAGGAGUGAGAAGGUACAUCAC,apparent Kd,MS2 coat protein [1]; [3],20.1 nM
same,apparent Kd,MS2 coat protein [1]; [4],16.3 nM
AAUAGAGAGCAGAAGGCCCUAGUUAUCGGCAUGGGAGGAUAUGCACCAGAUAAUAACAUGAGGAUCACCCAUGUUGAAUAAGAA,apparent Kd,MS2 coat protein [1]; [5],19.4 nM
same,apparent Kd,MS2 coat protein [1]; [6],6.46 nM
ACAACUGCAGGAUAUACGAGGGCCGAGGUAUCCGUCCUCGGACAUGAGGAUCACCCAUGUAGAAGGGCAACGAU,apparent Kd,MS2 coat protein [1]; [3],20.9 nM
same,apparent Kd,MS2 coat protein [1]; [4],24.1 nM
ACAAGGAGUCAAGGAUAUGAUAGAAGUUACACAUGAGGAUCACCCAUGUUUCUCCGGUGUCAGAAUCAGAAGGUGAGUAUGCAU,apparent Kd,MS2 coat protein [1]; [3],85.2 nM
same,apparent Kd,MS2 coat protein [1]; [4],74.7 nM
ACACCUCACGGAAUACAUGAGGAUCACCCAUGUUGGGAAGGAAGAAGGUUCCGUGUUGAUUGCUGAAAGGAUAUUCGUGACCCG,apparent Kd,MS2 coat protein [1]; [3],190 nM
same,apparent Kd,MS2 coat protein [1]; [4],153 nM
ACAGAACGAGGAUAUCCACUUUGAUACAUGAGGAUCACCCAUGUCCUGAAAGUGUUUCAGGGAGAAGGCGUACCUA,apparent Kd,MS2 coat protein [1]; [3],18 nM
ACAUCCACCAAGAAGGCUGGUGCGGCACUUAAGUCGUUCACAUGAGGAUCACCCAUGUCGUAUACAGAGGAUAUUGAGGUUUUC,apparent Kd,MS2 coat protein [1]; [3],39.1 nM
same,apparent Kd,MS2 coat protein [1]; [4],38.7 nM
UUGUACCGGUGAGGAUAUUUUUAAUAGAACUUUAUGAUAUACAUGAGGAUCACCCAUGUUACUUUAAAGAAGGCAUCGGAUUAU,apparent Kd,MS2 coat protein [2]; [3],18.9 nM
same,apparent Kd,MS2 coat protein [2]; [4],14.8 nM
UUGUUACGAUUAGGAUAUUAUAGAUUGAAUAGUAUGAUUUACAUGAGGAUCACCCAUGUUACAUUUAAGAAGGAAUCGAAUUAU,apparent Kd,MS2 coat protein [2]; [3],21.1 nM
same,apparent Kd,MS2 coat protein [2]; [4],16.9 nM
UUGUUGUAUGUAGGAUAUGCGUGUUAUUAUUAUGCAGAAGGACAUGAGGAUCACCCAUGUAUAUUAUUAUUAUAUGUUAUAUAU,apparent Kd,MS2 coat protein [2]; [3],25 nM
same,apparent Kd,MS2 coat protein [2]; [4],23.9 nM
UUGUUGUCAGGAUAUCGUUAAUUUAAUUGUUUGUAUUAGUUCGAGAAGGGACAUGAGGAUCACCCAUGUUUGUU,apparent Kd,MS2 coat protein [2]; [3],34.5 nM
same,apparent Kd,MS2 coat protein [2]; [4],73.5 nM
UUGUUUAGAAAUUAACAUGAGGAUCACCCAUGUAUUGGAUCAGAGGAUAUGCAUGUUUGAUUGUAGCAGAAGGCUGAUUGUUGA,apparent Kd,MS2 coat protein [2]; [5],50.6 nM
same,apparent Kd,MS2 coat protein [2]; [6],45.1 nM
UUUAAACAUGAGGAUCACCCAUGUCGUUCAAAUCAAGGAUAUCAAGCGUAUGCGCACGCUUGAGAAGGUGAAGCUC,apparent Kd,MS2 coat protein [2]; [5],47.2 nM
same,apparent Kd,MS2 coat protein [2]; [6],135 nM
UUUAAGUGAGGAUAUACGAAUAGUAAGUAAGUAUUACAGACGUAGAAGGCACAUGAGGAUCACCCAUGUAAAUA,apparent Kd,MS2 coat protein [2]; [3],30.1 nM
same,apparent Kd,MS2 coat protein [2]; [4],28.2 nM
UUUACAUACAUGAGGAUCACCCAUGUGUUCACCCAUGUAAAUCAGGAUAUAUAUAUAUAGAAUGUAUAGAAGGGAUAAUUUUUU,apparent Kd,MS2 coat protein [2]; [3],97.5 nM
same,apparent Kd,MS2 coat protein [2]; [4],99.7 nM
UUUACAUGAGGAUCACCCAUGUAUAGAACGGUUAAUUAAAGUGAGGAUAUACAUAAUUUUAUAUUGUAGAAGGCACUGGGUACA,apparent Kd,MS2 coat protein [2]; [5],14.3 nM
same,apparent Kd,MS2 coat protein [2]; [6],17.5 nM
UUUACAUGAGGAUCACCCAUGUUAAAAUAAUUAAUUAUAAGUGAGGAUAUAUAAAUUAUAAAAUUGUAGAAGGCACUGGGUAUC,apparent Kd,MS2 coat protein [2]; [5],47.9 nM
same,apparent Kd,MS2 coat protein [2]; [6],44.5 nM
UUUACAUGAGGAUCACCCAUGUUUUGAAAGAUUAGUUUUGGUGAGGAUAUACAUGAUAAAGAAUUGUAGAAGGCACUGGGUACA,apparent Kd,MS2 coat protein [2]; [5],45.4 nM
same,apparent Kd,MS2 coat protein [2]; [6],28.6 nM
UUUACUUACGAAGGAUAUGGUUACAUGAGGAUCACCCAUGUAUGUAUAUUGAUCUAGUAUUUUAACCAGAAGGUCGUGAUUAUU,apparent Kd,MS2 coat protein [2]; [3],31.8 nM
same,apparent Kd,MS2 coat protein [2]; [4],46.9 nM
UUUAGUUCAGGAUAUGUAGAUUUUAACAUGAGGAUCACCCAUGUAGAUCCUGAUCCUGCUACAGAAGGGAAUAUUU,apparent Kd,MS2 coat protein [2]; [3],23.1 nM
same,apparent Kd,MS2 coat protein [2]; [4],25.1 nM
